The list is not random: actives were taken first. Their share in the collection is about 2.3%.
HCV NS3 hel inh: inhibitors of HCV NS3 helicase, primary screen, biochemical, Cy5 molecular beacon fluorescence. Hepatitis C virus NS3 helicase. NS3 helicase DNA unwinding. inhibition, % at 10.9 µM. 0.56% of 290,000 active. AID 1800, 2009;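 active = inhibition above the mean of all tested compounds plus 3 SD, set per campaign, cut at about 35% in these data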;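 note: 0% = DMSO wells and 100% = thioflavine S control wells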
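System: HCV NS3 helicase fragment; control set: DMSO and thioflavine S; technique: Cy5 fluorescence at 0 and 60 min, beacon hairpin quenching; reagent: beacon DNA duplex substrate plus ATP; replicates: singlicate; schedule: 1 h reaction at 25 °C, ATP-initiated; medium: MOPS buffer pH 6.5 with MgCl2, DTT, Tween20, BSA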
EBNA-1 inhibitor: EBNA-1 DNA-binding inhibitors, primary screen, biochemical, fluorescence polarization; inhibition, % at 14.8 µM; 0.34% of 300,000 active; AID 1950, 2009; in the data active = inhibition above about 28%
ZTA DNA inh: ZTA (EBV) inhibition in EBNA-1 counter-screen; inhibition, % at 11 µM; 0.15% of 320,000 active; P03206; ZTA-DNA binding, fluorescence polarization; in the data active = inhibition above about 33%
GPR7 antag: GPR7 receptor antagonists, primary screen, cell-based, fluorescence, single concentration; 1.1% of 290,000 active; Neuropeptides B/W receptor type 1 (Homo sapiens), P48145; inhibition, % at 4.4 µM; GPR7-expressing cells, fluorescence antagonist assay; in the data active = inhibition above about 16%, passing the limit was not always enough;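 note: cells stimulated with the agonist NPW; 0% = agonist with vehicle and 100% = vehicle without agonist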
Target sequence (P48145 whole entry, looked up): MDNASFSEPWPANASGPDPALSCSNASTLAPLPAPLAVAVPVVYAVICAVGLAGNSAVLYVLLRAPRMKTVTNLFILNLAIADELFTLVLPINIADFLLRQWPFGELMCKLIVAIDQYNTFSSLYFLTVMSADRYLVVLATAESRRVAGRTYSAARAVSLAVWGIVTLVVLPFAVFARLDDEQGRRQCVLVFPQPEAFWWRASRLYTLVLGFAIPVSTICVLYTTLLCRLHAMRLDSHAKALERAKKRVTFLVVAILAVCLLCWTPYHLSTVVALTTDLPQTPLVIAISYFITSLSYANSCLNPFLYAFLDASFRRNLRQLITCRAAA
EBV gp42 block: Epstein-Barr virus gp42 inhibitors, primary screen, biochemical, uHTS, fluorescence polarization | inhibition, % (tested at 21.74 µM) | 0.42% of 220,000 active | AID 1085, 2008 | Fluorescence polarization binding assay, mP read-out; in the data active = inhibition above about 50%
Target sequence (Q1HVG2 whole entry, looked up): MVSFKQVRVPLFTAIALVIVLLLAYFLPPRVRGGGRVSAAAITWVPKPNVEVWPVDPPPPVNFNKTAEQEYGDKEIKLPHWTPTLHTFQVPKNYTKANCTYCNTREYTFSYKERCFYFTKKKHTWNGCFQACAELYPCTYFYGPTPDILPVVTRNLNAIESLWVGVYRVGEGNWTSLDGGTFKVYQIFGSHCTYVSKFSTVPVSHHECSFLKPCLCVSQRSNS
HCV core dimer: inhibitors of HCV core protein dimerization, primary screen, biochemical, TR-FRET, high-throughput. TR-FRET GST/Flag-core106 dimerization, 1536-well. inhibition, % at 5 µM. 0.33% of 300,000 active. AID 1899, 2009;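 active = inhibition above the mean of all tested compounds plus 3 SD, set per screening campaign, cut at about 45% in these data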
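Assay system: Tagged HCV core106 pair (GST and Flag) | Buffer or medium: KF-containing HEPES buffer, pH 7.45, DTT, CHAPS, BSA | Also added: Eu donor and XL665 acceptor anti-tag antibodies | Dosing: One concentration, 5 µM, in 0.5% DMSO | Timing: 4 h at 22.5 °C | Technique: TR-FRET 671 and 617 nm emission | Repeats: Singlicate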
* hit, by the source's call; x = no result shown; + = active, no number.

SMILES	HCV NS3 hel inh	EBNA-1 inhibitor	ZTA DNA inh	GPR7 antag	EBV gp42 block	HCV core dimer
O=C(NC1CCCC1)C(c1cccs1)N(CC1CCCO1)C(=O)Cc1cccs1 (centres undefined)	-1	-2	1	18*	-17	7
Cc1sc2nc(C(C)C)nc(SCC(=O)NC3CC3)c2c1C	5	129*	69*	-11	x	-3
COc1ccccc1CCC(=O)Nc1ccc2c(c1)CN(Cc1ccc(CO)o1)CC2	-2	12	6	3	x	25
Cc1ncoc1C(=O)N1CCCC(C(=O)c2cccc3ccccc23)C1 (centres undefined)	-1	-4	-17	4	-12	-2
Cc1ccc(CS(=O)(=O)c2ccc(C(=O)N3CCN(c4ccccn4)CC3)cc2[N+](=O)[O-])cc1	-8	-7	-22	9	-19	7
O=S(=O)(NCc1cn2ccccc2n1)c1cccs1	3	-12	-6	-4	-16	-6
Cc1ccc(/C=c2/sc3nnc(-c4ccccc4Cl)n3c2=O)o1	19	5	-3	-16	-15	14
COCCn1c(SCC(=O)Nc2cc(C)on2)nc2ccccc2c1=O	x	x	13	x	x	x
CC(C)(C)c1ccc(OCCC(=O)OCC(=O)Nc2cccnc2Cl)cc1	x	7	-7	x	x	0
COCCCNC(=O)CN1C(=O)COc2ccc(S(=O)(=O)N3CCOCC3)cc21	9	9	6	-15	x	-11
Nc1ccc(N(CCO)CCO)cc1	3	193*	+	-9	-6	-15
NC(=O)NC(CC(=O)NNC(=O)c1ccccn1)c1ccccc1Cl (centres undefined)	x	x	-1	x	x	x
Cc1ccc(-n2cc(CN3CCC(CO)(Cc4ccccc4)CC3)cn2)cc1	-40	2	-14	20*	-4	-7
COc1ccc(N2Cc3cccc(C(=O)N4CCN(C(=O)c5ccco5)CC4)c3C2=O)cc1	6	2	-6	-6	46	85*
CC(C)C(NC(=O)OCc1ccccc1)C(=O)OCC(=O)NC1CC1 (centres undefined)	10	-16	-8	-2	1	-4
CC(=O)NCC(=O)OCc1ccc([N+](=O)[O-])cc1	3	-4	0	-2	-14	0
Cc1ccc(NC(=O)c2c3c(nc4ccccc24)CCC3)cc1S(=O)(=O)N(C)C	16	4	-4	-9	-2	66*
Cn1cc(/C=C2\SC(=S)N(NC(=O)c3ccccc3Cl)C2=O)c2ccccc21	-9	8	2	-9	87*	-12
O=C(Cc1ccc(S(=O)(=O)N2CCOCC2)s1)Nc1nc2c(s1)CCCC2	23	-8	-32	-6	-11	84*
N#Cc1nccnc1S(=O)(=O)c1cccs1	-4	-10	-7	18*	-8	-2
C[C@]12CCC[C@H](O1)c1c(cc3c(c1O)C(=O)c1c(O)cc(O)cc1C3=O)O2	x	7	-6	x	x	-2
CCCCC(O)(CCCC)C(=O)N/N=C(\C)c1ccc(Cl)cc1	23	-5	2	20*	-16	0
CC(=O)Nc1ccc(S(=O)(=O)NCC2CCC(C(=O)NC3CCCCCC3)CC2)cc1 (centres undefined)	9	2	18	-10	-10	-7
OCCCc1nc2n(n1)C(c1cccs1)C=C(c1ccccc1)N2 (centres undefined)	-1	12	11	5	142*	0
CC1CCCCC12NC(=O)N(CC(=O)Nc1sc3c(c1C(N)=O)CCC3)C2=O (centres undefined)	7	-7	-15	-7	36	69*
SMILES	HCV NS3 hel inh	EBNA-1 inhibitor	ZTA DNA inh	GPR7 antag	EBV gp42 block	HCV core dimer
O=C(NC12CC3CC(CC(C3)C1)C2)c1ccc([N+](=O)[O-])o1	-1	4	14	-5	x	-7
COCCn1c(Cc2ccccc2)nnc1SCc1ccc([N+](=O)[O-])cc1	-3	-8	-5	16	-50	-3
N#C[C@@H]1[C@@H]2C(=O)N(c3ccc4c(c3)OCCO4)C(=O)[C@@H]2C2c3ccccc3C=CN21 (some centres undefined)	18	1	-2	-14	10	52*
CC(C)(C)C1(C)OC(=O)C(=Cc2ccc(OCC(=O)Nc3ccccc3)cc2)C(=O)O1 (centres undefined)	0	3	-6	-2	-5	-3
O=C1CN(C(=O)N[C@@H](Cc2ccccc2)C(=O)N[C@H](Cc2ccccc2)C(=O)O)c2ccccc2N1	2	-7	10	-5	x	0
CCn1c(=O)[nH]c(=O)c2c(N)c(C(=O)c3ccccc3OC)sc21	7	9	9	-14	-18	15
O=C(CN(CC1CCCO1)C(=O)CNS(=O)(=O)c1ccc(F)cc1)NC1CCCCC1 (centres undefined)	10	5	15	-3	x	0
CC1CCC(C(C)C)C(OC(=O)Cn2c(-c3ccc(Cl)cc3)[n+](C)c3ccccc32)C1 (centres undefined)	-91	-6	-25	60*	-9	-9
Cc1ccc(-n2cccc2/C=C2/C(=N)N3C(=NC2=O)SN=C3S(C)(=O)=O)cc1	25	-2	2	2	41	57*
Cc1oc(C)c2c(=O)ccc3c(c12)OC(N)=C(C#N)C3c1ccc(F)cc1 (centres undefined)	31	0	-11	8	-23	46*
O=C(Nc1ccccc1-c1ccccc1)c1ccccc1	2	-8	0	-12	x	-3
O=C(O)c1cccc(-n2cccc2/C=C\[N+](=O)[O-])c1	28	9	25	-12	-8	-2
O=C(CSc1nncn1-c1cccnc1)Nc1cccc([N+](=O)[O-])c1	10	-2	-9	-5	x	-4
Cc1ccc2c(C)c(C(=O)N(C)Cc3nccn3C)oc2c1C	0	5	4	-2	x	1
CS(=O)(=O)c1ccc(Cl)c(NC(=O)Cc2ccccc2F)c1	12	5	10	-17	1	0
Cc1cc(C)c2nc(-c3ccccn3)cc(C(=O)N3CCCC3)c2c1	22	0	-10	-2	x	48*
O=C(c1ccccc1)c1ccc2nc(-c3ccc(NC(=O)c4ccccc4Br)cc3)[nH]c2c1	-13	45*	-2	-1	-7	14
CCN(CC)c1nc2ccccc2nc1C(C#N)C(=O)NCCCOC (centres undefined)	17	-5	-3	-13	4	2
CCCCC(CC)C(=O)Nc1cccc(SC)c1 (centres undefined)	-4	2	-5	-9	-7	-2

Compound activity: PubChem, several laboratories
